Assay outcomes: PubChem, several laboratories
Compounds with a hit are over-represented: about 3.8% of the library has one in this group of screens.
NPY-Y1 PAM-ag = potentiators or agonists of human neuropeptide Y receptor Y1; P25929; NPY-Y1 expressing cells, potentiator/agonist activation; activation, % at 3.6 µM; actives 0.37% (n = 220,000); AID 1304; in the data active = activation above about 33%, passing the limit was not always enough;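 note: cells stimulated with NPY at EC10 then isoproterenol at EC100; 0% = low agonist plus stimulus and 100% = saturating agonist plus stimulus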
NPY Y2 blocker = blocks the human neuropeptide Y Y2 receptor. P49146. NPY-Y2 expressing cells, antagonist mode. inhibition, % at 2.7 µM. actives 0.99% (n = 140,000). AID 793;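 note: 0% = vehicle with agonist challenge and 100% = reference antagonist with challenge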
Target sequence (P49146 whole entry, looked up): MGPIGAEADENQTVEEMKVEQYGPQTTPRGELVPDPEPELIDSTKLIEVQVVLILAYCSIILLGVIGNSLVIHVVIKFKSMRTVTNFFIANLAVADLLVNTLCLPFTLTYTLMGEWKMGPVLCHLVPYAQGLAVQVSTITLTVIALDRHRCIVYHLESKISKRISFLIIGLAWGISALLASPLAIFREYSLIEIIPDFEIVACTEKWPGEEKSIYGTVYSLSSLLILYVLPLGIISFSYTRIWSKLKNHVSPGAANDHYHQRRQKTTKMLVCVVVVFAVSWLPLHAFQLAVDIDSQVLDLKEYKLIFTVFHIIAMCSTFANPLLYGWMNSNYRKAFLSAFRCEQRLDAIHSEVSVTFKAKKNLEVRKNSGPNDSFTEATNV
NPY2 pot ag = potentiates or activates human NPY-Y2 receptor; P49146; cells expressing NPY-Y2, potentiator/agonist read-out; activation, % at 3.6 µM; actives 0.45% (n = 220,000); AID 1359; in the data active = activation above about 27%;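 note: cells stimulated with NPY near EC25 plus isoproterenol at EC100; 0% = vehicle plus submaximal agonist and 100% = vehicle plus saturating agonist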
Insulin prom inh = TRM-6 insulin promoter activity inhibition; TRM-6 cells, insulin promoter-eGFP reporter, imaging; reporter expression induced with tamoxifen; inhibition, % at 2 µM; actives 0.9% (n = 130,000);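 active = inhibition above the mean plus 3 SD, with well images judged a real hit on visual review, cut at about 60% in these data, passing the limit was not always enough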
NPY-Y1 antag = blocks the human neuropeptide Y Y1 receptor | P25929 | HEK293-CNG Y1 cells, membrane potential fluorescence; NPY at EC95, then isoproterenol | inhibition, % at 3.6 µM | actives 1% (n = 200,000) | AID 1040;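 active = inhibition above the campaign mean inhibition of all tested compounds plus 3 SD, cut at about 20% in these data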;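 note: 0% = DMSO wells given NPY plus isoproterenol and 100% = isoproterenol alone without NPY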
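Assay system: HEK293 cells with Y1 receptor plus CNG channel | Probe or stimulus: NPY (25 nM), isoproterenol (1 µM), Ro 20-1724 (25 µM) | Timing: Compound incubation 1 h at room temperature, readout 45 min post-stimulation | Measured by: Membrane-potential fluorescent dye readout | Benchmarks: High control isoproterenol alone, low control NPY with isoproterenol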
RAM network inh = yeast RAM network inhibition | S. cerevisiae dse1pr::URA3 reporter, 5-FOA growth OD615, 2 d; analog-sensitive cbk1-as2 kinase mutant strain | inhibition, % at 50 µM | actives 1.8% (n = 190,000) | AID 868;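 active = inhibition above a set limit, 3 SD over mean compound inhibition, cut at about 8.4% in these data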;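 note: 0% = DMSO-only wells with no growth and 100% = 10 µM 1-NA-PP1 full growth; inhibition rescues growth on 5-FOA so higher OD means more RAM inhibition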
NPY1 antag conf = confirmation of human neuropeptide Y receptor Y1 antagonists. AID 1254. HEK293-CNG NPY-Y1, membrane potential fluorescence, cAMP; NPY challenge against isoproterenol-raised cAMP. actives 21% (n = 1,200). shares compounds with NPY-Y1 antag. inhibition, % at 3.6 µM; in the data active = inhibition above about 20%;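 note: 0% = vehicle with agonist plus stimulus and 100% = stimulus alone without agonist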
NPY2 antag ctr = antagonizes human NPY-Y2, counter-screen to NPY-Y1 antagonists; shares compounds with NPY-Y1 antag; HEK293 NPY-Y2 CNG membrane potential fluorescence, antagonism; cells given NPY, then isoproterenol; inhibition, % at 3.6 µM; actives 28% (n = 1,200);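 note: 0% = DMSO with agonist challenge and 100% = reference antagonist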
* hit, by the source's call; ? = inconclusive; / = no result shown. Cut-off read from the data, not from the text of the source, unless noted: active = inhibition above about 17%; inactive = the rest.

SMILES	NPY-Y1 PAM-ag	NPY Y2 blocker	NPY2 pot ag	Insulin prom inh	NPY-Y1 antag	RAM network inh	NPY1 antag conf	NPY2 antag ctr
c1ccc(-n2cc(CN3CCCC(CN4CCCC4)C3)c(-c3ccc4c(c3)OCO4)n2)cc1 (stereo not given)	-36	/	-25	-125	32*	-1	14	27*
Cc1ccc(C(=O)ON=C2CCN(c3ccc([N+](=O)[O-])cc3)CC2)cc1	-9	2	-11	/	4	5	/	/
CN(Cc1cccs1)C(=O)/C=C/c1ccccc1[N+](=O)[O-]	-1	/	-4	32	0	1	/	/
CCc1ccc(C(=O)NC(CCSC)C(=O)OC)cc1 (stereo not given)	-14	/	-3	/	5	3	/	/
Cc1ccc2oc(C(=O)NCc3ccc4c(c3)OCO4)c(C)c2c1	-20	15	-20	-23	3	8	/	/
COc1ccc(C(=O)NCc2nnc(SCC(=O)N3CCC(C)CC3)o2)cc1	3	/	7	/	4	2	/	/
CC1Cc2ccccc2N1C(=S)NC(=O)c1ccc(Cl)cc1Cl (stereo not given)	-18	7	1	9	25*	4	1	3
COCCN1Cc2cccc(C(=O)Nc3cc(OC)ccc3OC)c2C1=O	-12	3	-2	-4	34*	1	27*	62*
O=C(O)CC(Cc1ccccc1)c1ccc2c(c1)OCO2 (stereo not given)	-21	8	-28	-64	23*	-2	13	12
C=CCOc1ccccc1CN1CCC(CO)(CCOc2ccccc2)CC1	-34	/	-41	/	27*	1	10	17
Cc1ccc(OC(=O)c2cc(C)nn2C(C)(C)C)cc1	-9	/	1	/	/	/	/	/
O=C(OCc1cccc(F)c1)c1ccc2c(c1)-c1ccccc1C2=O	-4	4	1	/	-2	8	/	/
CC(C)Oc1cccc(C(=O)C2CCCN(Cc3cccn3-c3ccccn3)C2)c1 (stereo not given)	-58	/	-22	/	49*	0	44*	40*
COc1ccc2c(c1)CCC/C2=N\Nc1nc(C(=O)NN)cs1	-7	/	0	/	/	/	/	/
c1ccc2c(NC3CCCC3)nnc(NC3CCCC3)c2c1	-1	12	-2	11	23*	-1	1	35*
Cc1ccc2cc(C#N)c(SCC(=O)N3CCCc4ccccc43)nc2c1	-18	1	10	-19	2	2	/	/
Cc1ccc(CSc2ncccc2C(=O)O)cc1	-21	12	-15	-39	23*	1	11	6
COc1cccc(-c2cc(C(=O)N3CCN(C(c4ccccc4)c4ccccc4)CC3)no2)c1	-31	7	-6	/	24*	3	7	8
CSCCC(NC(=O)c1ccco1)C(=O)OC(C)C(=O)NC(=O)NC1CCCCC1 (stereo not given)	-27	2	-21	6	25*	0	8	8
CC(C)NC(=O)NC(=O)COC(=O)c1ncc(Cl)c(Cl)c1Cl	1	/	-8	/	3	0	/	/
Cc1ccc(CSc2nc3ccccc3cc2C=O)cc1	2	-2	-3	-45	23*	10*	1	6
CCOC(=O)c1c(-c2ccc(C)o2)csc1NC(=O)CN1CCCCC1	-32	/	-22	/	10	0	/	/
CC1(C)CC(=O)C/C(=N\NC(=O)C2CC23CCC3)C1 (stereo not given)	7	/	-3	21	2	4	/	/
CCn1c(NCc2cccc(OC)c2OC)nc2ccccc21	10	1	2	-3	11	0	/	/
Cc1ccc(-n2cc(CNCC3CC(=O)N(C4CC4)C3)c(-c3cccc(C)c3)n2)cc1 (stereo not given)	-40	/	-29	/	22*	0	10	17
SMILES	NPY-Y1 PAM-ag	NPY Y2 blocker	NPY2 pot ag	Insulin prom inh	NPY-Y1 antag	RAM network inh	NPY1 antag conf	NPY2 antag ctr
O=C(Cn1c(-c2cscn2)nc2ccccc21)Nc1cc(F)ccc1F	-26	3	4	28	0	-1	/	/
O=C(NCc1ccccc1)C(=O)NCC(c1ccco1)N1CCOCC1 (stereo not given)	9	2	-5	/	9	2	/	/
COc1ccc(OC)c(-n2c(=S)[nH]c3cc(C(=O)N4CCN(c5ccccc5)CC4)ccc3c2=O)c1	-22	/	-24	/	8	4	/	/
Cc1cc2nc(SCCOC(=O)Nc3ccccc3)nc(C)c2cc1C	-32	6	-3	8	23*	3	4	14
O=C(CC1CCS(=O)(=O)C1)Nc1ccc[nH]c1=O (stereo not given)	-23	1	3	-112	1	2	/	/
CCCSC1=N/C(=C\c2ccc([N+](=O)[O-])o2)C(=O)S1	-14	/	3	/	-1	1	/	/
COc1cc(CNC2CCCC2)cc(Cl)c1OCc1ccccc1Cl	-17	3	-5	-33	-5	0	/	/
Cc1ccc(Cn2nc(-c3ccccc3)nc2-c2ccccc2)cc1	-13	14	-30	32	25*	7	13	11
COC(=O)c1sccc1NC(=O)CSc1cccc(Cl)c1Cl	-34	12	-30	9	24*	8.7*	6	9
CC(C)N1C(=S)N(Cc2ccco2)C(=O)C1CC(=O)Nc1ccccc1 (stereo not given)	7	/	4	-25	74*	3	-1	-1
COc1ccc(C2c3[nH]c4ccccc4c3CCN2CCCn2cccn2)c(C)c1C (stereo not given)	-15	/	-17	/	36*	0	19	20*
CSc1cc(-c2ccccc2)n(Cc2ccc(Cl)cc2Cl)c(=O)c1C#N	-13	2	-11	-25	24*	4	0	2
CC(C1CCN(Cc2nc(C3CC3)no2)CC1)N1CCOCC1 (stereo not given)	2	/	4	/	2	-1	/	/
N=c1n(CCN2CCOCC2)c2ccccc2n1Cc1ccccc1Br	-12	11	1	/	21*	0	3	5
CCCCCCCCn1c2c(c(=N)c3ccccc31)CCC2	-95	/	-66	-62	99*	0	77*	74*
CCCCOc1ccc(C(=O)OC(C)CN(C)C)cc1 (stereo not given)	-31	11	-34	-50	24*	0	6	9
CCCc1cc(-c2n[nH]c(=S)n2CC)cs1	-24	/	-15	?	12	-1	/	/
Cc1cc(Br)ccc1SCC(=O)OCC(=O)NCc1ccco1	-25	/	-38	/	/	/	/	/
CCCNc1nc(N2CCCC2)nc(N2CCCC2)n1	-1	/	8	83*	30*	4	13	11
CCN1/C(=C/C=C/c2oc3ccc4ccccc4c3[n+]2CC)Oc2ccc3ccccc3c21	-24	/	-28	/	35*	1	30*	30*
